Screens: PubChem BioAssay, several laboratories
HCT116 bCat-KO: beta-catenin-lacking colon tumor cell growth suppression; HCT116 beta-catenin knockout viability, CellTiter-Glo, 60 h; stronger effect = lower value; viability, % at 10 µM; 140,000 tested, 1.5% active;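 active means viability at or under a set limit, the compound median less 4 SD, cut at about 6% in these data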;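 further: 0% = Hyamine 1622 control at 20 µM and 100% = untreated cell control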
PMI act: phosphomannose isomerase (human) activation | 190,000 tested, 0.005% active | AID 1214 | activation factor at 20 µM | purified human PMI, coupled resazurin fluorescence, 20 min; stronger effect = higher value; 1 = vehicle control, 0 substrate-free wells | P34949;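 active means activation factor of 2 or more at 20 µM, relative to plate controls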
Target sequence (P34949 whole entry, looked up): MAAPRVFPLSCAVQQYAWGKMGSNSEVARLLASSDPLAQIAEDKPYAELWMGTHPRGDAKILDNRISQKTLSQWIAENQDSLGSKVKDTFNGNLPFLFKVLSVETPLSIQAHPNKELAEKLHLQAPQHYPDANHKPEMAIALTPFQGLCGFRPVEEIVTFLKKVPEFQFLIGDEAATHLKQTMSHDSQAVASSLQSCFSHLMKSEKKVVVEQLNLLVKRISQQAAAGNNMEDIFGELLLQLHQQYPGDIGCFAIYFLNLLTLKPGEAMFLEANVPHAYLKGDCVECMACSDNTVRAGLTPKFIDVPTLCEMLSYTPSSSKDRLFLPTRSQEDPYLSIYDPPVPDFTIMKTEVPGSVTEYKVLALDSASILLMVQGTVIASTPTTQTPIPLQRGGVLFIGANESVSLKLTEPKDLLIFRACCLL
Lmaj promast: inhibitors of Leishmania major promastigote growth; inhibition, % at 10 µM; Leishmania major promastigotes, resazurin fluorescence viability; 200,000 tested, 9% active; in the data active means inhibition above about 50%;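 further: promastigotes grown with compound for 44 hours at 28 °C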
PTEN del growth: suppresses growth of cells with PTEN deletion | HCT116 PTEN-null viability, CellTiter-Glo, 60 h; stronger effect = lower value | viability, % at 10 µM | 140,000 tested, 1.2% active | AID 827;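 active means viability at or below a set limit, 4 SD under the median of all tested compounds, cut at about 3.7% in these data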;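 further: PTEN knockout HCT116 line with beta catenin targeted HCT116 as companion control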
PMI act hi M6P: activators of human phosphomannose isomerase at near-saturating mannose 6-phosphate. coupled PMI enzyme assay, resazurin fluorescence, 20 min; stronger effect = higher value; 1 = untreated enzyme, 0 = substrate-free blank. P34949. activation factor at 20 µM. 190,000 tested, 0.34% active;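 active means activation factor of 2 or more at 20 µM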
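Test system: human phosphomannose isomerase with PGI, G6PDH, diaphorase coupling enzymes / Doses: 20 µM compound, 1% DMSO / Times: enzyme reaction with compound 20 min at room temperature / Measured by: Diaphorase-driven resazurin-to-resorufin fluorescence, excitation 544, emission 590 nm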
* = called active by the depositor; x = not tested or not shown. This is a sample that favours compounds with a hit; in the whole collection about 9.6% have one here.

SMILES	HCT116 bCat-KO	PMI act	Lmaj promast	PTEN del growth	PMI act hi M6P
Cn1c(=O)c2c(nc(SCCN3CCCCC3)n2Cc2ccc(Cl)cc2)n(C)c1=O	61	1	90*	59	1
CN(c1ccccc1)S(=O)(=O)c1cccc(NC(=O)CC(C)(C)C)c1	64	0.9	96*	54	1.1
C/C=C/c1ccc(OCCCCN2CC(C)CC(C)C2)c(OC)c1 (configuration not stated)	x	1.1	8	x	1
CCCCC(CC)CNC(=O)C1CC=CCC1C(=O)O (configuration not stated)	97	1	36	98	1
COC(=O)c1ccc(C(=O)OC)c(NC(=O)COC(=O)C2CCCCC2)c1	93	1	-4	102	1
COCCNC(=O)c1onc(CCl)c1C(=O)OC	90	1.1	92*	90	1.1
Cc1cccc(C)c1Oc1nc(-c2ccccc2)ncc1S(=O)(=O)c1ccccc1	61	0.9	54*	59	0.9
O=S(=O)(c1ccccc1F)N(Cc1ccco1)Cc1nnc(-c2ccccc2Br)o1	79	0.9	65*	84	0.9
C/C(CCc1ccccc1)=N/NC(=O)C(=O)NC(C)c1ccccc1 (configuration not stated)	x	1	-5	x	1
Cc1ccc(NC(=S)N(CCCN2CCCC(C)C2)Cc2ccco2)cc1C (configuration not stated)	x	1	96*	x	1
CN1CCN(c2cc(-c3ccccc3)nc3cc(-c4ccc(F)cc4)nn23)CC1	3.8*	0.8	100*	1.3*	0.9
O=C(Nc1cccc(Cl)c1)N(Cc1nc2ccccc2c(=O)[nH]1)Cc1cccs1	49	0.9	43	39	1
O=C(c1nc(-c2ccccc2)n(-c2ccccc2)n1)N1CCN(S(=O)(=O)c2ccccc2)CC1	68	0.9	58*	63	1
Cc1ccccc1C(=O)OC1OC(=O)C(Cl)=C1N1CCOCC1 (configuration not stated)	95	1.1	42	91	1.1
Cc1cccc(/C=c2\s/c(=C\C(=O)C(C)(C)C)[nH]c2=O)c1	29	1	20	26	1
Cc1ccc(NC(=O)c2ccc(NCCCN3CCOCC3)c([N+](=O)[O-])c2)cc1Cl	7	0.8	99*	5	0.9
Cc1ccc2ncnc(Nc3ccccc3)c2c1	x	1	65*	x	0.9
COC(=O)c1ccc(CSc2nc3c(c(=O)n2-c2ccc(Br)cc2)SCC3)o1	91	1	98*	81	1
C#Cc1ccc([C@@H]2C=C(C(=O)O)O[C@H](OCc3ccc(CO)cc3)C2)cc1	x	1	-8	x	1
CC1CCCCN1S(=O)(=O)c1ccc(S(=O)(=O)N(Cc2ccccc2)Cc2ccco2)cc1 (configuration not stated)	78	0.9	69*	83	0.9
c1ccc(Nc2nc3ccccc3[nH]2)nc1	54	1	100*	64	1
C=CCc1ccc(OCCCOc2ccc(C)c(C)c2)c(OC)c1	96	0.9	-6	92	1
Cc1cccc(NC(=O)CSc2nnc(CNC(=O)c3ccc(S(=O)(=O)N(C)C)cc3)n2-c2cccc(C)c2)c1	89	1	72*	82	1
CCC(=O)c1ccc(N2CCC(C)CC2)c(F)c1	x	0.9	-4	x	0.9
Cc1ccc2c(c1)CCCN2C(=O)c1ccc2c(c1)OCO2	114	0.9	36	87	0.9
SMILES	HCT116 bCat-KO	PMI act	Lmaj promast	PTEN del growth	PMI act hi M6P
CCCCC1NC(=S)N(C2CCCCC2)C1=O (configuration not stated)	89	1	37	89	1.1
Cc1nn(Cc2c(Cl)cccc2Cl)c(C)c1NC(=O)CCCn1nc(C)c([N+](=O)[O-])c1C	85	0.9	66*	98	1
CCCCNC(=O)/C(=C\c1ccc([N+](=O)[O-])o1)NC(=O)c1ccccc1	x	1.2	67*	x	1.1
CC1=C(C(=O)Nc2ccccc2C)C(c2ccc(C)o2)N2C(=O)CSC2=N1 (configuration not stated)	85	0.8	-4	95	0.9
CC(C)(C)c1ccc(Cn2cnc(-c3ccc([N+](=O)[O-])cc3)c2)cc1	33	0.9	89*	48	1
Cc1ccc(Cl)cc1N(Cc1ccc(C(=O)NCc2cccnc2)cc1)S(=O)(=O)c1ccccc1	68	0.9	83*	64	1
O=C(Cn1cc2c(n1)CCCC2)NC1CCN(Cc2ccccc2)CC1	96	1.1	72*	99	1
Cc1cc(C(=O)CN2CCCC2)c(C)n1-c1ccc(Cl)cc1	x	1.1	53*	x	1
COc1cccc(/C=N/NC(=O)C(=O)N2CCCC2)c1O	72	1.1	53*	77	1.2
COCCn1nnnc1CN(Cc1ccco1)Cc1cc2cc3c(cc2[nH]c1=O)OCO3	81	0.9	-5	79	1.1
OCC1(CCc2ccccc2)CCN(Cc2cc(Cl)ccc2O)CC1	x	0.8	-2	x	0.8
CCCCc1nc2ccccc2c(N)c1CCC (tested in a mixture with another compound)	46	0.9	95*	36	1
O=C(Cc1c[nH]c2ccccc12)Nc1ccccc1N1CCOCC1	x	1	9	x	0.9
Cn1c(=O)[nH]c(=O)c2c1nc(SCCO)n2CC(O)COc1ccccc1 (configuration not stated)	x	1	-5	x	1
CCCNC(=O)NC(=O)COC(=O)c1cccc(NS(=O)(=O)c2ccc(F)c(F)c2)c1	85	1.1	55*	93	1.2
Cc1ccc(-c2nn(-c3ccccc3)cc2NC(=O)CCl)cc1	x	1.3	93*	x	1.2
COc1cc(-c2nnc(SCC(=O)c3ccccc3)o2)cc(OC)c1OC	91	0.9	10	91	1
CSc1ccc(CNC(C)(C)CO)cc1	x	1	4	x	1.1
Cc1cc(C)c(S(=O)(=O)c2ccc(Cl)cc2C)c(Cl)n1	x	0.9	100*	x	0.9
CCOC(=O)c1cccc(Nc2ncnc3ccc(C)cc23)c1	43	1.1	56*	46	1
COC(=O)C1=C(NC(=O)c2ccccc2[N+](=O)[O-])CCS1	x	1	5	x	0.9
COc1cccc(/C=C/C(=O)c2ccc(NC3=NCCCS3)cc2)c1	x	0.9	99*	x	1
O=C(CN(C(=O)c1ccc(Cl)cc1)C1CCCCC1)Nc1ccc(Cl)c([N+](=O)[O-])c1	30	1	85*	22	1
COC(=O)CC1C(=O)NCCN1C(=S)Nc1ccccc1Cl (configuration not stated)	x	0.9	-3	x	0.9
O=c1cc(-c2ccc([N+](=O)[O-])cc2)c2ccc(O)cc2o1	x	1.1	-10	x	1
CCOC(=O)CN(C#N)c1nc(N(C)C)nc(N(C)C)n1	x	1.2	-5	x	1.2
COCCCNC(=S)Nc1cccc(S(=O)(=O)NC2=NCCC2)c1	x	1.1	-1	x	1.2
Cn1c(=O)c([N+](=O)[O-])c(NCC(O)c2ccccc2)c2ccccc21 (configuration not stated)	96	0.8	5	90	0.8
O=C(CCSc1ccc(Cl)cc1)NC12CC3CC(CC(C3)C1)C2	71	0.9	3	59	1
